Screening results (PubChem)
INS-1E GSIS act: primary screen for activators of insulin secretion dependent on glucose, INS-1E cells, GLuc reporter luminescence; INS-1E GLuc reporter insulin secretion, 2-3 h; activation, % at 16.6 µM; 370,000 compounds, 0.61% hits;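 active = lowest replicate activation of at least 40%, so every replicate reaches that level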;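 note: 0% = median of neutral control wells and 100% = median of IBMX positive control wells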
MLL AF4-AF9 inh: MLL-AF4/AF9 protein interaction inhibition | P42568 | AlphaScreen, biotin-AF4 peptide binding to FLAG-AF9 | inhibition, % at 10 µM | 350,000 compounds, 0.47% hits | AID 651704;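 active = every replicate reaching a set inhibition limit, whatever the replicate mean, cut at about 25% in these data; inconclusive = mean inhibition reaches that limit but some replicates miss it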;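 note: 0% = plate neutral control median and 100% = total signal loss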
Target sequence (P42568 whole entry, looked up): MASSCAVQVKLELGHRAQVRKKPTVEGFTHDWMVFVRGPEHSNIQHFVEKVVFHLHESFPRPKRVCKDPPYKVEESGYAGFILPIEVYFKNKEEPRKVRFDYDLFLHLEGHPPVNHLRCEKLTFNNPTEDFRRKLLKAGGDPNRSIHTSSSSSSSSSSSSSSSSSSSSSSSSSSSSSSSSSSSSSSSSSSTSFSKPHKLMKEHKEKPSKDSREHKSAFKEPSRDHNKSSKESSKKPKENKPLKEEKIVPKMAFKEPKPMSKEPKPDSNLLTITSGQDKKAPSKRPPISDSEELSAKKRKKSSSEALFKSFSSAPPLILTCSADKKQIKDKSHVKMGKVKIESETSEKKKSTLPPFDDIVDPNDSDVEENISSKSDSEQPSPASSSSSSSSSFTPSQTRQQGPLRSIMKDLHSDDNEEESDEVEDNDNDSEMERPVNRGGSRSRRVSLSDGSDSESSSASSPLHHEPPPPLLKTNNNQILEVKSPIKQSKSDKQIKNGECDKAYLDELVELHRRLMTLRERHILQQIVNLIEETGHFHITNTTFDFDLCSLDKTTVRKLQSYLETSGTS
PAX8 inh HTS: PAX8 transcriptional activity inhibition; RMG-I TPO-luciferase reporter, SteadyGlo, 24 h; inhibition, % at 12.6 µM; 360,000 compounds, 1.2% hits;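 active = mean replicate inhibition at least 60% with every replicate also reaching 60%; inconclusive = only one of the two criteria is met; inactive = mean below 60% and not all replicates reaching 60%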;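 note: luciferase light reporting Pax8 driven TPO promoter activity; plate controls were median of neutral control wells for no effect and mitoxantrone controls for full effect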
Xi reactivation: X-chromosome reactivation activator | XiGFP mouse fibroblasts, % GFP-positive cells imaging, 3 d; cells co-treated with 5-aza-dC sensitizer; scaled so ellipticine positive control = 100% | activation, % at 7.58 µM | 360,000 compounds, 0.055% hits;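 active = mean normalized replicate activation at least 10% and every replicate at or above 10%; inconclusive = only one of the two criteria met; inactive = mean below 10% and not all replicates reach 10%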;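 note: 0% = median of on-plate neutral control wells and 100% = ellipticine 6 µM median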
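Material: SV40-immortalized XiGFP fibroblast cells, line 68-5-11 | Buffer or medium: DMEM containing 5-aza-dC | Dosing: One concentration, pinned | Times: 3 d treatment, 15 min room-temperature fixation | Controls: Ellipticine 6 µM positive control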
PGC1a acetyl inh: lowers PGC1a acetylation signal in U2OS cells. AlphaScreen anti-acetyl-lysine; with virally co-expressed GCN5 acetyltransferase. inhibition, % at 15.6 µM. 350,000 compounds, 0.17% hits. AID 651687;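 active = every replicate shows inhibition of at least 40%; inconclusive = mean inhibition at least 40% but some replicate below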;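 note: 0% = neutral control wells and 100% = positive control wells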
EWS-Fli inh: blocks EWS/Fli oncoprotein-driven transcription; inhibition, % at 12.6 µM; A673 NR0B1-luciferase reporter, viability-normalised; 350,000 compounds, 0.67% hits; AID 651661;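 active = mean inhibition of at least 50% after viability correction, with every replicate also passing that limit; inconclusive = mean reaches 50% but only one of two replicates passes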;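 note: firefly luciferase signal divided by Alamar Blue viability fluorescence both relative to DMSO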
An asterisk follows results filed as active; ? = inconclusive; . = no result shown. This is a sample that favours compounds with a hit; in the whole collection about 2.1% have one here.

SMILES	INS-1E GSIS act	MLL AF4-AF9 inh	PAX8 inh HTS	Xi reactivation	PGC1a acetyl inh	EWS-Fli inh
COc1ccc(C(NC(=O)c2c(F)c(F)c(F)c(F)c2F)c2ccccc2)cc1 (centres undefined)	-20	-1	-3	0	85*	62*
C[C@H]1CN([C@@H](C)CO)C(=O)Cc2cc(NC(=O)CCCCCC(=O)Nc3ccccc3N)ccc2O[C@@H]1CN(C)S(=O)(=O)c1cccs1	4	.	3	0	5	-5
CCCCSc1nc2[nH]ncc2c(=O)[nH]1	69*	0	-1	0	7	-17
C[C@@H]1CN([C@H](C)CO)C(=O)c2cc(NC(=O)Nc3ccc(F)cc3)ccc2O[C@@H](C)CCCCO[C@H]1CN(C)S(=O)(=O)c1ccccc1	-15	-1	88*	0	-2	16
Cc1ccc(C2=NN(C(=O)CCl)C(c3cccs3)C2)o1 (centres undefined)	-39	1	65*	0	.	48
COc1ccc2c3c(n(C)c2c1)[C@@H](CO)N(Cc1ccncc1)CC31CN(C(=O)Cc2ccncc2)C1	-6	0	11	0	0	0
Cn1c(CCN2CCCCC2)nc2cc(NC(=O)COc3ccc(Cl)cc3)ccc21	9	4	37	0	11	1
C[C@@H]1CCCCO[C@@H](CN(C)S(=O)(=O)c2ccc(Cl)cc2)[C@H](C)CN([C@H](C)CO)C(=O)c2cc(NS(=O)(=O)c3ccc(Cl)cc3)ccc2O1	0	.	90*	0	6	23
O=C(COC(=O)Cc1cccc(F)c1)NCCc1ccccc1	.	-1	-10	0	.	4
Cc1ccc(S(=O)(=O)N[C@@H]2CC[C@@H](CCNC(=O)Cc3ccccn3)O[C@H]2CO)cc1	11	1	14	0	5	-1
O=C(c1cc(COc2cccc3cccnc23)on1)N1CCC[C@H]1CO	8	41*	-12	0	-1	-24
COC(=O)/C(=C1/Oc2cc(C)oc(=O)c2S1)C(F)(F)F	1	0	.	.	-15	54*
CCCCn1c(-c2ccncc2)nc2c1c(=O)[nH]c(=O)n2CC(C)C	70*	.	.	.	-10	.
COc1cccc(OC)c1C(=O)NNC(=O)c1cccnc1	10	35*	10	0	6	3
COc1ccc(S(=O)(=O)N(C)C[C@H]2Oc3ccc(NC(=O)Nc4ccc5c(c4)OCO5)cc3CC(=O)N([C@H](C)CO)C[C@@H]2C)cc1	-4	2	-16	0	-2	-2
C/C=C/Cn1c(N(C)Cc2ccccc2)nc2c1c(=O)[nH]c(=O)n2C	47*	3	-5	0	10	11
COc1ccc(CN(C(=O)CSc2nnc(-c3ccc(F)cc3)o2)c2ccc(F)cc2)cc1	9	7	.	.	12	6
O=C(CC1CC1)Nc1ccc2c(c1)[C@@H]1C[C@H](CC(=O)N3CCc4ccccc4C3)O[C@H](CO)[C@@H]1O2	-4	-1	.	0	-7	1
C[C@@H]1CCCCO[C@@H](CN(C)Cc2ccc(Cl)c(Cl)c2)[C@@H](C)CN([C@H](C)CO)C(=O)c2cc(NC(=O)c3ccccc3)ccc2O1	3	-1	15	0	-6	-16
CCc1nc(N)nc2c1C(=O)CC(C)(C)C2	70*	-10	.	.	-2	-8
O=C1C=CC(=O)N1Cc1ccncc1	6	-3	1	0	-9	7
CCC(=O)N(C)C[C@H]1Oc2cc(C#CCN(C)C)ccc2S(=O)(=O)N([C@@H](C)CO)C[C@@H]1C	23	0	.	0	6	-2
C[C@@H]1CN([C@H](C)CO)C(=O)c2cc(NC(=O)C3CCCCC3)ccc2O[C@@H](C)CCCCO[C@H]1CN(C)Cc1ccncc1	-7	-1	8	0	10	2
C[C@H](CO)N1C[C@H](C)[C@@H](CN(C)C(=O)C2CC2)Oc2cc(C#Cc3ccncc3)ccc2S1(=O)=O	-11	1	.	0	-8	10
CCC(=O)Nc1ccc2c(c1)OC[C@H](C)N(Cc1ccncc1)C[C@H](C)[C@@H](OC)CN(C)C2=O	12	-6	1	0	5	1
SMILES	INS-1E GSIS act	MLL AF4-AF9 inh	PAX8 inh HTS	Xi reactivation	PGC1a acetyl inh	EWS-Fli inh
C[C@H]1CN([C@@H](C)CO)S(=O)(=O)c2ccc(C#CC3CCCC3)cc2O[C@@H]1CN(C)Cc1cncnc1	-34	.	3	-1	12	32
CO[C@@H]1CN(C)C(=O)c2ccc(NC(C)=O)cc2OC[C@H](C)N(C(=O)CN2CCOCC2)C[C@@H]1C	-4	.	.	0	-8	3
O=C(CCl)N(Cc1ccccc1)c1ccccc1	-2	0	108*	0	.	73*
CC(CCc1ccccc1)NC(=O)c1ccc(C(=O)NC(C)CCc2ccccc2)cc1 (centres undefined)	.	.	81*	.	5	.
C[C@@H]1CN([C@H](C)CO)C(=O)Cc2cc(NC(=O)Cn3cnnn3)ccc2O[C@H]1CN(C)S(=O)(=O)c1ccc(F)cc1	22	1	1	0	5	-10
COc1cccc(/C=C2\SC(=S)N(CCC(=O)NCCc3ccc(O)cc3)C2=O)c1	19	0	100*	0	16	.
CCCCCCN(C(=O)CCCCCN1C(=O)NC(c2ccc(-c3ccccc3)cc2)C(C(=O)OCc2ccccc2)=C1C)C(C(=O)NCCCC)C1CCCCC1 (centres undefined)	13	-7	-6	0	.	0
O=C(NCc1ccco1)C1CC(c2ccccc2C(F)(F)F)=NO1 (centres undefined)	-17	1	-13	0	.	-3
Cc1ccc(-c2n[nH]c(=S)n2/N=C/c2cccn2C)cc1	.	.	.	.	50*	.
C/C=C/c1ccc2c(c1)O[C@H](CN(C)C(=O)C1CCCCC1)[C@@H](C)CN([C@H](C)CO)S2(=O)=O	-17	4	-17	-1	-2	8
C[C@@H]1CCCCO[C@@H](CN(C)Cc2ccc(Cl)c(Cl)c2)[C@@H](C)CN([C@H](C)CO)C(=O)c2cc(NC(=O)Nc3ccc(F)cc3)ccc2O1	1	-1	48	0	14	2
COc1ccc(C)cc1NC(=O)C1CCCN(S(=O)(=O)c2cccc3nonc23)C1 (centres undefined)	8	-1	141*	0	.	-2
O=c1cc(-c2ccc(O)c(O)c2)oc2ccc3ccccc3c12	-2	1	-20	2	.	62*
Cc1noc(C)c1S(=O)(=O)Nc1cccc2c1O[C@H](CN(C)S(=O)(=O)c1ccccc1)[C@H](C)CN([C@@H](C)CO)C2=O	-7	-14	5	-1	-7	-4
CSc1nc(N)n2nc(C(C)(C)C)cc2n1	54*	.	-38	0	.	-13
COc1cccc(C(=O)Nc2ccc3ccccc3c2)c1	-6	-3	-16	0	-25	13
CCc1nnc(N2C(=O)c3ccccc3C2(O)c2ccccc2)s1 (centres undefined)	42*	3	24	0	-8	2
O=C(N/N=C\c1c(O)ccc2ccccc12)c1cncc(Br)c1	8	2	65*	1	.	0
CNC[C@@H]1Oc2cc(C#CC3CCCCC3)ccc2S(=O)(=O)N([C@@H](C)CO)C[C@@H]1C	12	-1	92*	-1	-14	56*
